Drawing on ChEMBL document CHEMBL4130520 (ACS Med Chem Lett, 2017), this text covers MIC90 and IC50 for 5 compounds.

For assay [1], the system named is Mycobacterium tuberculosis. Put plainly: Antitubercular activity against Mycobacterium tuberculosis H37Rv after 4 days by MABA method. It counts as functional. Conditions: 96 h. In short, it runs like this: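 Aerobic culture of H37Rv in microplate Alamar blue assay. MIC90 taken as the minimum concentration giving 90% growth inhibition. Each value is the mean of at least two independent determinations. Most compounds were tested as RS,SR diastereomer mixtures; a few were tested only as the pure R,S enantiomer.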

For assay [2], the target named is Voltage-gated inwardly rectifying potassium channel KCNH2 (Homo sapiens, UniProt Q12809). Put plainly: Inhibition of human ERG.
Voltage-gated inwardly rectifying potassium channel KCNH2, sequence (Q12809 whole entry): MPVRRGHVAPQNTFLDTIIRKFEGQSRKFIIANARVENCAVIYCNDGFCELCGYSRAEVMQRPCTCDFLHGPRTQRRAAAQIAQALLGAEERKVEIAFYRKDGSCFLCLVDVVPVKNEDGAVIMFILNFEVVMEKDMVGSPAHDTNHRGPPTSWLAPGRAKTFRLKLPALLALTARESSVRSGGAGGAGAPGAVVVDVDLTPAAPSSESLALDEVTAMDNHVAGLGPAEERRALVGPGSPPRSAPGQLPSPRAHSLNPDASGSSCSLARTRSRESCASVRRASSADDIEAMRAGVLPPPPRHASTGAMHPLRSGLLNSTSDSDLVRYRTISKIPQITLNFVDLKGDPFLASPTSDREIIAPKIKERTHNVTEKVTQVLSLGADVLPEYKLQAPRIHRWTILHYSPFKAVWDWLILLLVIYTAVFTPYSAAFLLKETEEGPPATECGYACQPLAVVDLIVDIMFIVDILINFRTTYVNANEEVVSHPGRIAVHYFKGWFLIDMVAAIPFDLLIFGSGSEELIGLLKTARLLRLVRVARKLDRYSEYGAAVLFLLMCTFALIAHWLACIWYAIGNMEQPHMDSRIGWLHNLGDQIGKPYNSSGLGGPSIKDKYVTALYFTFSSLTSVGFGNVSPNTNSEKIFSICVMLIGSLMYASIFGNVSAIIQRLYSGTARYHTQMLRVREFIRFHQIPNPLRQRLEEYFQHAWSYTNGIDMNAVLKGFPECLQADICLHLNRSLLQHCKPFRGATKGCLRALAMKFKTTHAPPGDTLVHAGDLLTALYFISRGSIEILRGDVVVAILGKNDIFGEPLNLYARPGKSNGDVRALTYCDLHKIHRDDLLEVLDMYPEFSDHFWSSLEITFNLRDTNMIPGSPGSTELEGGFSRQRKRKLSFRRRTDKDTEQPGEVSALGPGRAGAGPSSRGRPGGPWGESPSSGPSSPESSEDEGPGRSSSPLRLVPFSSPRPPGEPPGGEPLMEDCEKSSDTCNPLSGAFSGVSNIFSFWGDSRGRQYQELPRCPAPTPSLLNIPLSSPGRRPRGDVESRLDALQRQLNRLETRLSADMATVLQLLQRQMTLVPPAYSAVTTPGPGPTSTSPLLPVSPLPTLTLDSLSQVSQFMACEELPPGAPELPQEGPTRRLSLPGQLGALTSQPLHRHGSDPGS

Converted amounts (≈) assume the structure as drawn.

As a reminder, the MIC90 is an inhibitory concentration at the 90% level, which refers to growth in some studies and to a panel of isolates in others. The term IC50 denotes the concentration at which inhibition is half-maximal. The compound `COc1nc2ccc(C(=O)N(C)C)cc2cc1C(c1ccccc1)C(O)(CCN(C)C)c1cccc2ccccc12` (stereo not given) registered an MIC90 in assay [1] of 2.2 µg/mL (≈ 4.02 µM). In addition, the concentration for half-maximal inhibition (IC50) in assay [2] turned out to be 6.3 µM.
In the same order, the values of `COc1nc2ccc(CC(C)=O)cc2cc1C(c1ccccc1)C(O)(CCN(C)C)c1cccc2ccccc12` (stereo not given) are > 7 µg/mL and 10 µM.
Compound `COc1nc2ccc(CO)cc2cc1C(c1ccccc1)C(O)(CCN(C)C)c1cccc2ccccc12` (stereo not given) came in with an MIC90 in assay [1] of 1.6 µg/mL (≈ 3.16 µM). The 50% inhibitory concentration (IC50) in assay [2] turned out to be 10 µM.
Taken in the same sequence, the figures for `COc1nc2ccc(C(=O)O)cc2cc1C(c1ccccc1)C(O)(CCN(C)C)c1cccc2ccccc12` (stereo not given) were > 6.7 µg/mL and 10 µM.
In the same order, the values of `COc1nc2ccc(CN)cc2cc1C(c1ccccc1)C(O)(CCN(C)C)c1cccc2ccccc12` (stereo not given) are > 12 µg/mL and 1.7 µM.
